Data reported in PMC3590405 (European Journal of Nuclear Medicine and Molecular Imaging, 2013).

Key:
[1] = tested on: amyloid-β plaques; experiment: In vitro autoradiography on human AD brain sections; assay type: binding; conditions: white matter
Summary of the method: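 Cryo-cut 10 μm post-mortem AD cortical sections preincubated in 50 mM Tris (pH 7.4) at room temperature, then 30 min with 3 nM [3H]ligand in Tris buffer. Optical densities (digital light units/mm²) read in grey and white matter ROIs. Subcortical white matter signal taken as nonspecific binding. Signal-to-noise = (grey − white)/white.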

[2] = molecular target: amyloid-β (Homo sapiens, UniProt P05067); experiment: Human PET, DVR by reference Logan with cerebellum as reference; assay type: in vivo; conditions: for DVR (mean ± SD), anterior cingulate cortex / DVR (mean ± SD), grey matter / DVR (mean ± SD), hippocampus / DVR (mean ± SD), lateral temporal cortex / DVR (mean ± SD), parietal cortex / DVR (mean ± SD), posterior cingulate cortex / DVR (mean ± SD), prefrontal cortex / DVR (mean ± SD), white matter: refLogan
Chain of amyloid-β (P05067 672-711 limits assumed): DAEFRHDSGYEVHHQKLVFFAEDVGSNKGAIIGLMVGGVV
Summary of the method: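 IV bolus [11C]radioligands in controls and AD patients; ROIs manually drawn on 1.5-T T1 MRI, cortical ROIs restricted to segmented grey matter. Reference Logan used cerebellar cortex (white matter and vermis excluded) as reference. Six linear-phase frames: 13–45 min for AZD2995, 30–60 min for AZD2184. DVR = target/cerebellum V T. Groups compared by Mann–Whitney U (p < 0.05) and pooled-SD effect size.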

[3] = Brain time-activity curves in human PET; assay type: in vivo; conditions: after intravenous injection
Summary of the method: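 [11C]radioligand in sterile disodium phosphate-buffered saline (pH 7.4), filtered, given as an IV bolus to control subjects and mild–moderate AD patients. Dose for the AZD2995 radioligand was 410 ± 18 MBq (620 ± 486 GBq/μmol). List-mode PET ran 93 min (38 frames), with PSF-modelled iterative reconstruction. Brain radioactivity was expressed as percent injected activity over time.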

[4] = tested on: amyloid-β plaques and neurofibrillary tangles; conditions: AD patients; cited from earlier work
[5] = molecular target: Aβ(1-42) amyloid fibrils (Homo sapiens, UniProt P05067); experiment: Competition binding against [3H]PIB on Aβ; conditions: [3H]PIB 3 nM, Aβ(1-42) fibrils
Chain of Aβ(1-42) amyloid fibrils (P05067 672-713): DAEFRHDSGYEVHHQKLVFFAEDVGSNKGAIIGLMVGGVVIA

[6] = cited from earlier work
[7] = molecular target: synthetic Aβ(1-40) amyloid fibrils (Homo sapiens, UniProt P05067); experiment: Competition binding against [3H]PIB on Aβ; conditions: [3H]PIB 3 nM, Aβ(1-40) fibrils
Chain of synthetic Aβ(1-40) amyloid fibrils (P05067 672-711): as the sequence (P05067 672-711 limits assumed) above

[8] = AD patients vs control subjects, DVR
[9] = read-out: IC50, inhibition of [3H]PIB binding

SMILES: [3H]C([3H])([3H])Nc1ccc(-c2nc3ccc(O)cc3s2)cc1 [[^3H]PIB]
- nonspecific binding and background, rank order [1]: highest

SMILES: [11CH3]Nc1ccc(-c2nc3ccc(O)cc3s2)cn1 [[^11C]AZD2184]
- Effect size, anterior cingulate cortex [2, 8]: 8.52
- Effect size, grey matter [2, 8]: 4.89
- Effect size, hippocampus [2, 8]: 1.73
- Effect size, lateral temporal cortex [2, 8]: 5.00
- Effect size, parietal cortex [2, 8]: 5.26
- Effect size, posterior cingulate cortex [2, 8]: 6.34
- Effect size, prefrontal cortex [2, 8]: 5.82
- Effect size, white matter [2, 8]: 2.67
- DVR (mean ± SD), anterior cingulate cortex ([2]; AD patients): 1.97 ± 0.15
- DVR (mean ± SD), grey matter ([2]; AD patients): 1.72 ± 0.17
- DVR (mean ± SD), hippocampus ([2]; AD patients): 1.11 ± 0.10
- DVR (mean ± SD), lateral temporal cortex ([2]; AD patients): 1.94 ± 0.22
- DVR (mean ± SD), parietal cortex ([2]; AD patients): 2.07 ± 0.25
- DVR (mean ± SD), posterior cingulate cortex ([2]; AD patients): 2.10 ± 0.18
- DVR (mean ± SD), prefrontal cortex ([2]; AD patients): 2.13 ± 0.23
- DVR (mean ± SD), white matter ([2]; AD patients): 1.25 ± 0.05
- DVR (mean ± SD), anterior cingulate cortex ([2]; control subjects): 0.92 ± 0.02
- DVR (mean ± SD), grey matter ([2]; control subjects): 1.05 ± 0.05
- DVR (mean ± SD), hippocampus ([2]; control subjects): 0.95 ± 0.08
- DVR (mean ± SD), lateral temporal cortex ([2]; control subjects): 1.03 ± 0.05
- DVR (mean ± SD), parietal cortex ([2]; control subjects): 1.04 ± 0.04
- DVR (mean ± SD), posterior cingulate cortex ([2]; control subjects): 1.17 ± 0.02
- DVR (mean ± SD), prefrontal cortex ([2]; control subjects): 1.04 ± 0.04
- DVR (mean ± SD), white matter ([2]; control subjects): 1.08 ± 0.13
- time to peak of total radioactivity in brain [3]: at the same time
- radioactivity in the brain at peak ([3]; % of injected radioactivity): 3.0–3.5%

SMILES: CC(=C(C#N)C#N)c1ccc2cc(N(C)CC[18F])ccc2c1 [[^18F]FDDNP]
- specific binding signal compared to other amyloid radioligands [4]: ninefold lower

SMILES: CNc1ccc(-c2nc3ccc(O)cc3o2)cn1 [AZD2995]
- pIC50, inhibition of [3H]PIB binding [5]: 6.69 ± 0.05
- IC50 [5, 9]: 0.204 µM
- logD [6]: 1.3
- pIC50, inhibition of [3H]PIB binding [7]: 6.77 ± 0.02
- IC50 [7, 9]: 0.17 µM

SMILES: CNc1ccc(-c2nc3ccc(O)cc3s2)cn1 [AZD2184]
- logD [6]: 1.8
